In brackets after ≈: the same amount, converted by molar mass.
Legend:
Escherichia coli [1] = experiment: Antibacterial activity against drug-sensitive Escherichia coli MTCC 443 after 24 hrs by broth microdilution assay; type: functional
In short: (§1)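 Bacteria grown 6 h to ~10^9 cfu/mL and diluted to 10^5 cfu/mL in nutrient media. Growth media were LB (E. coli), yeast-dextrose broth (S. aureus, P. aeruginosa) and BHI (E. faecium). Compound was serially diluted in water and added 1:3 to bacteria, then incubated 37 °C for 24 h with OD600 read-out. Triplicate ODs were sigmoid-fitted; MIC was taken where OD matched the no-bacteria control. At least two independent experiments.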

Enterococcus faecium [2] = experiment: Antibacterial activity against drug-sensitive Enterococcus faecium ATCC 19634 after 24 hrs by broth microdilution assay; type: functional; in short: as §1
Staphylococcus aureus [3] = experiment: Antibacterial activity against methicillin-resistant Staphylococcus aureus ATCC 33591 after 24 hrs by broth microdilution assay; type: functional
In short: (§2)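 MIC by broth microdilution. Cultures were grown 6 h to ~10^9 cfu/mL, then diluted to 10^5 cfu/mL. Media: yeast-dextrose broth for MRSA, BHI for VRE, and beef extract/peptone nutrient broth for K. pneumoniae. Compounds were serially diluted in water, 50 µL added to 150 µL cells, and incubated 24 h at 37 °C. OD600 triplicates were sigmoid-fitted; MIC is the point where OD equals the no-bacteria control. Mean ± SEM of ≥2 experiments.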

Enterococcus faecium [4] = experiment: Antibacterial activity against vancomycin-resistant Enterococcus faecium ATCC 51559 after 24 hrs by broth microdilution assay; type: functional; in short: as §2
Pseudomonas aeruginosa = experiment: Antibacterial activity against drug-sensitive Pseudomonas aeruginosa ATCC 4676 after 24 hrs by broth microdilution assay; type: functional; in short: as §1
[5] = Retention time of the compound by HPLC analysis; type: physicochemical
Staphylococcus aureus [6] = experiment: Antibacterial activity against drug-sensitive Staphylococcus aureus MTCC 737 after 24 hrs by broth microdilution assay; type: functional; in short: as §1
[7] = Hemolytic activity in human erythrocytes after 1 hr by spectrophotometric analysis; type: ADME, cell-based, Erythrocyte
In short: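 Heparinized fresh human erythrocytes at 5 vol% in PBS pH 7.4 were mixed 3:1 with serially diluted compound and held 1 h at 37 °C. Plates were centrifuged and supernatant A540 read. Hemolysis was scaled between an untreated control and a Triton X-100 (100% lysis) control. HC50 is the mean of at least two independent triplicate experiments.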

Klebsiella pneumoniae = experiment: Antibacterial activity against beta-lactam-resistant Klebsiella pneumoniae ATCC 700603 after 24 hrs by broth microdilution assay; type: functional; in short: as §2
Escherichia coli [8] = experiment: Ratio of MSI-78 MIC to compound MIC for Escherichia coli; type: functional

Row | Compound | MIC (Escherichia coli [1]; MTCC 443, 24 h) | MIC (Enterococcus faecium [2]; ATCC 19634, 24 h) | MIC (Staphylococcus aureus [3]; ATCC 33591, 24 h) | MIC (Enterococcus faecium [4]; ATCC 51559, 24 h) | MIC (Pseudomonas aeruginosa; ATCC 4676, 24 h) | Retention_time [5] | MIC (Staphylococcus aureus [6]; MTCC 737, 24 h) | HC50 at 1 h [7] | MIC (Klebsiella pneumoniae; ATCC 700603, 24 h) | Ratio (Escherichia coli [8]) | MIC (Escherichia coli [1]) | MIC (Enterococcus faecium [2]) | MIC (Staphylococcus aureus [3]) | MIC (Enterococcus faecium [4]) | MIC (Pseudomonas aeruginosa) | MIC (Staphylococcus aureus [6]) | MIC (Klebsiella pneumoniae)
1 | CCCCCCCCCCCCCCN(Cc1ccccc1)C(=O)[C@@H](N)CCCCN.O=C(O)C(F)(F)F.O=C(O)C(F)(F)F | 3.1 µg/mL | 2 µg/mL | 2.5 µg/mL | 2.5 µg/mL | 2.8 µg/mL | 15.8 min | 3.1 µg/mL | 50 µg/mL | 4 µg/mL |  |  |  |  |  |  |  | 
2 | CCCCCCCCN(Cc1cccc2ccccc12)C(=O)[C@@H](N)CCCCN.O=C(O)C(F)(F)F.O=C(O)C(F)(F)F | 5 µg/mL | 5.5 µg/mL | 4.4 µg/mL | 7 µg/mL | 5.4 µg/mL | 12.9 min | 6.3 µg/mL | 60 µg/mL | 13 µg/mL |  |  |  |  |  |  |  | 
3 | CCCCCCCCN(Cc1c2ccccc2c(Cl)c2ccccc12)C(=O)[C@@H](N)CCCCN.O=C(O)C(F)(F)F.O=C(O)C(F)(F)F | 2.9 µg/mL | 2.5 µg/mL | 2.3 µg/mL | 3 µg/mL | 3.8 µg/mL | 14.6 min | 2.2 µg/mL | 64 µg/mL | 4.3 µg/mL | 5 |  |  |  |  |  |  | 
4 | CCCCCCCCN(Cc1ccccc1)C(=O)[C@@H](N)CCCCN.O=C(O)C(F)(F)F.O=C(O)C(F)(F)F | 51 µg/mL | 60 µg/mL | > 100 µg/mL | > 100 µg/mL | 60 µg/mL | 12.1 min | 46 µg/mL | 325 µg/mL | > 100 µg/mL |  |  |  |  |  |  |  | 
5 | CCCCN(Cc1c2ccccc2c(Cl)c2ccccc12)C(=O)[C@@H](N)CCCCN.O=C(O)C(F)(F)F.O=C(O)C(F)(F)F | 4.8 µg/mL | 4.5 µg/mL | 6.3 µg/mL | 5.3 µg/mL | 1.9 µg/mL | 12.4 min | 5.3 µg/mL | 91 µg/mL | 17 µg/mL |  |  |  |  |  |  |  | 
6 | CCCCCCCCCCN(Cc1ccccc1)C(=O)[C@@H](N)CCCCN.O=C(O)C(F)(F)F.O=C(O)C(F)(F)F | 6.5 µg/mL | 6.5 µg/mL | 15.7 µg/mL | 5.8 µg/mL | 4 µg/mL | 13.4 min | 5.7 µg/mL | 95 µg/mL | 31 µg/mL |  |  |  |  |  |  |  | 
7 | CCN(Cc1c2ccccc2c(Cl)c2ccccc12)C(=O)[C@@H](N)CCCCN.O=C(O)C(F)(F)F.O=C(O)C(F)(F)F | 25 µg/mL | 13.6 µg/mL | 21 µg/mL | 7.2 µg/mL | 4 µg/mL | 11.8 min | 11 µg/mL | 118 µg/mL | 31 µg/mL |  |  |  |  |  |  |  | 
8 | CCCCN(Cc1cccc2ccccc12)C(=O)[C@@H](N)CCCCN.O=C(O)C(F)(F)F.O=C(O)C(F)(F)F | > 100 µg/mL | > 100 µg/mL | > 100 µg/mL | > 100 µg/mL | > 100 µg/mL | 10.8 min | > 100 µg/mL | > 1000 µg/mL | > 100 µg/mL |  |  |  |  |  |  |  | 
9 | CN[C@H](CC(C)C)C(=O)N[C@H]1C(=O)N[C@@H](CC(N)=O)C(=O)N[C@H]2C(=O)N[C@H]3C(=O)N[C@H](C(=O)N[C@H](C(=O)O)c4cc(O)cc(O)c4-c4cc3ccc4O)[C@H](O)c3ccc(c(Cl)c3)Oc3cc2cc(c3O[C@@H]2O[C@H](CO)[C@@H](O)[C@H](O)[C@H]2O[C@H]2C[C@](C)(N)[C@H](O)[C@H](C)O2)Oc2ccc(cc2Cl)[C@H]1O [VANCOMYCIN] |  | 0.87 µg/mL (≈ 0.6 µM) | 0.9 µg/mL (≈ 0.621 µM) | > 100 µg/mL |  |  | 0.9 µg/mL (≈ 0.621 µM) |  |  |  |  |  |  |  |  |  | 
10 | CCCCCCN(Cc1ccccc1)C(=O)[C@@H](N)CCCCN.O=C(O)C(F)(F)F.O=C(O)C(F)(F)F | > 100 µg/mL | > 100 µg/mL | > 100 µg/mL |  | > 100 µg/mL | 10.6 min | > 100 µg/mL | > 1000 µg/mL | > 100 µg/mL |  |  |  |  |  |  |  | 
11 | CCCCCCCCCCCCN(Cc1ccccc1)C(=O)[C@@H](N)CCCCN.O=C(O)C(F)(F)F.O=C(O)C(F)(F)F | 5 µg/mL | 2.6 µg/mL | 2.9 µg/mL | 3.3 µg/mL | 4 µg/mL | 14.5 min | 2.7 µg/mL | 45 µg/mL |  |  |  |  |  |  |  |  | 
12 | CCCCCCCCCCN(Cc1c2ccccc2c(Cl)c2ccccc12)C(=O)[C@@H](N)CCCCN.O=C(O)C(F)(F)F.O=C(O)C(F)(F)F | 26 µg/mL | 4.9 µg/mL | 4.6 µg/mL | 5.6 µg/mL | 11 µg/mL | 15.6 min | 7.1 µg/mL | 71 µg/mL | 7.6 µg/mL |  |  |  |  |  |  |  | 
13 | CCCCCCCCCCCCN(Cc1cccc2ccccc12)C(=O)[C@@H](N)CCCCN.O=C(O)C(F)(F)F.O=C(O)C(F)(F)F | 3.1 µg/mL | 1.6 µg/mL | 2.7 µg/mL | 3.4 µg/mL | 3.2 µg/mL | 15.1 min | 3 µg/mL | 56 µg/mL | 4 µg/mL |  |  |  |  |  |  |  | 
14 | CCCCCCCCCCN(Cc1cccc2ccccc12)C(=O)[C@@H](N)CCCCN.O=C(O)C(F)(F)F.O=C(O)C(F)(F)F | 4 µg/mL | 3.5 µg/mL | 2.6 µg/mL | 1.6 µg/mL | 3 µg/mL | 14.2 min | 2.5 µg/mL | 54 µg/mL | 5.8 µg/mL |  |  |  |  |  |  |  | 
15 | CCCCN(Cc1ccccc1)C(=O)[C@@H](N)CCCCN.O=C(O)C(F)(F)F.O=C(O)C(F)(F)F | > 100 µg/mL | > 100 µg/mL | > 100 µg/mL |  | > 100 µg/mL | 9.4 min | > 100 µg/mL | > 1000 µg/mL | > 100 µg/mL |  |  |  |  |  |  |  | 
16 | COLISTIN |  |  |  |  |  |  |  |  |  |  | 0.4 µg/mL | > 100 µg/mL | 54 µg/mL | > 100 µg/mL | 0.4 µg/mL | 20 µg/mL | 1.2 µg/mL

Source: ChEMBL document CHEMBL3124866, “Small molecular antibacterial peptoid mimics: the simpler the better!” (J Med Chem, 2014)
